# Columns and labels:
# [1] = biological target: Histone deacetylase (Homo sapiens) (UniProt Q13547+O15379+Q9UBN7+Q92769+Q9UQL6+Q8WUI4+Q9BY41+Q96DB2+P56524+Q9UKV0+Q969S8); assay: Inhibition of Class 1 histone deacetylase in human HeLa cells assessed as induction in p21 protein expression at 3 uM incubated for 16 hrs by luciferase reporter gene assay relative to HDAC inhibitor entinostat; type: cell-based; parameters: scale not given: the % may be the effect or the level left
# [2] = Clearance in mouse liver microsomes at 1 uM incubated for 10 mins by LC-MS/MS method; type: ADME, Microsome
# How it was run: (§1)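 Liver microsomes (human or mouse, 0.5 mg/mL) in 100 mM potassium phosphate pH 7.4 with 1 μM compound, prewarmed 10 min at 37 °C, started with NADPH (10 mM); stopped at 0, 3, 6, 9, 15, 30 min with ice-cold methanol containing tolbutamide internal standard; LC-MS/MS. Hepatic clearance (mL/min/kg) calculated from intrinsic clearance.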
# [3] = Clearance in human liver microsomes at 1 uM incubated for 10 mins by LC-MS/MS method; type: ADME, Microsome; how it was run: as §1
SMILES,Activity [1] [%],CLhep predicted at 1 µM [2] [mL/min/kg],CLhep predicted at 1 µM [3] [mL/min/kg]
CN1C[C@H](C(=O)Nc2ccc(Cl)cc2)[C@@H](c2ccc(/C=C/C(=O)Nc3ccccc3N)cc2)C1 (racemic),240,,
CN1C[C@H](C(=O)Nc2ccc(Cl)cc2)[C@@H](c2ccc(/C=C/C(=O)Nc3ccccc3N)nc2)C1 (racemic),> 300,38,12
CN1C[C@H](C(=O)Nc2ccc(Br)cc2)[C@@H](c2ccc(/C=C/C(=O)Nc3ccccc3N)cc2)C1 (racemic),40,16,3
CC(C)NC(=O)[C@H]1CN(C)C[C@@H]1c1ccc(/C=C/C(=O)Nc2ccccc2N)cc1 (racemic),70,12,8
CN1C[C@H](C(=O)NC2CCCC2)[C@@H](c2ccc(/C=C/C(=O)Nc3ccccc3N)cc2)C1 (racemic),180,61,9
CN1C[C@H](C(=O)Nc2ccc(C(F)(F)F)cc2)[C@@H](c2ccc(/C=C/C(=O)Nc3ccccc3N)cc2)C1 (racemic),10,23,6
Nc1ccccc1NC(=O)/C=C/c1ccc([C@H]2CN(Cc3ccccc3)C[C@@H]2C(=O)Nc2ccc(Cl)cc2)cc1 (racemic),70,81,3
CN1C[C@H](C(=O)Nc2ccc(Cl)cn2)[C@@H](c2ccc(/C=C/C(=O)Nc3ccccc3N)cc2)C1 (racemic),150,31,13
CN1C[C@H](C(=O)Nc2ccc(C#N)cc2)[C@@H](c2ccc(/C=C/C(=O)Nc3ccccc3N)cc2)C1 (racemic),80,35,1
Cc1cc(NC(=O)[C@H]2CN(C)C[C@@H]2c2ccc(/C=C/C(=O)Nc3ccccc3N)cc2)ccc1Cl (racemic),210,65,15
Nc1ccccc1NC(=O)/C=C/c1ccc([C@H]2CN(CC(F)(F)F)C[C@@H]2C(=O)Nc2ccc(Cl)cc2)cc1 (racemic),100,35,15
COc1ccc(NC(=O)[C@H]2CN(C)C[C@@H]2c2ccc(/C=C/C(=O)Nc3ccccc3N)cc2)cc1 (racemic),170,54,14
CN1C[C@H](C(=O)Nc2ccc(C3CC3)cc2)[C@@H](c2ccc(/C=C/C(=O)Nc3ccccc3N)cc2)C1 (racemic),60,60,12
Cc1ccc(NC(=O)[C@H]2CN(C)C[C@@H]2c2ccc(/C=C/C(=O)Nc3ccccc3N)cc2)cc1 (racemic),260,62,15
Nc1ccccc1NC(=O)/C=C/c1ccc([C@H]2CN(C3COC3)C[C@@H]2C(=O)Nc2ccc(Cl)cc2)cc1 (racemic),90,42,13
COCCN1C[C@H](C(=O)Nc2ccc(Cl)cc2)[C@@H](c2ccc(/C=C/C(=O)Nc3ccccc3N)cc2)C1 (racemic),250,72,6
CN1C[C@H](C(=O)Nc2ccc(Cl)cc2F)[C@@H](c2ccc(/C=C/C(=O)Nc3ccccc3N)cc2)C1 (racemic),200,43,11
CN1C[C@H](C(=O)Nc2ccc(Cl)cc2)[C@@H](c2cnc(/C=C/C(=O)Nc3ccccc3N)cn2)C1 (racemic),> 300,25,11

SMILES,Activity [1] [%],CLhep predicted at 1 µM [2] [mL/min/kg],CLhep predicted at 1 µM [3] [mL/min/kg]
Cc1cccc(NC(=O)[C@H]2CN(C)C[C@@H]2c2ccc(/C=C/C(=O)Nc3ccccc3N)cc2)c1 (racemic),350,74,14
N#CCN1C[C@H](C(=O)Nc2ccc(Cl)cc2)[C@@H](c2ccc(/C=C/C(=O)Nc3ccccc3N)cc2)C1 (racemic),190,51,17
CCN(CC)C(=O)N1C[C@H](C(=O)Nc2ccc(Cl)cc2)[C@@H](c2ccc(/C=C/C(=O)Nc3ccccc3N)cc2)C1 (racemic),90,83,19
Cc1cc(NC(=O)[C@H]2CN(C)C[C@@H]2c2ccc(/C=C/C(=O)Nc3ccccc3N)cc2)ccc1F (racemic),200,62,15
Cc1ccc(NC(=O)[C@H]2CN(C)C[C@@H]2c2ccc(/C=C/C(=O)Nc3ccccc3N)cc2)cn1 (racemic),130,57,8
CN1C[C@H](C(=O)Nc2ccc(F)c(Cl)c2)[C@@H](c2ccc(/C=C/C(=O)Nc3ccccc3N)cc2)C1 (racemic),180,34,15
CN1C[C@H](C(=O)Nc2ccccc2)[C@@H](c2ccc(/C=C/C(=O)Nc3ccccc3N)cc2)C1 (racemic),270,67,7
CN1C[C@H](C(=O)Nc2cccc(F)c2)[C@@H](c2ccc(/C=C/C(=O)Nc3ccccc3N)cc2)C1 (racemic),190,56,6
Nc1ccccc1NC(=O)/C=C/c1ccc([C@H]2CN(CCF)C[C@@H]2C(=O)Nc2ccc(Cl)cc2)cc1 (racemic),180,51,17
CN1C[C@H](C(=O)Nc2cccc(Cl)c2)[C@@H](c2ccc(/C=C/C(=O)Nc3ccccc3N)cc2)C1 (racemic),230,58,7
CN1C[C@H](C(=O)Nc2ccc(F)cc2F)[C@@H](c2ccc(/C=C/C(=O)Nc3ccccc3N)cc2)C1 (racemic),180,27,12
CCN1C[C@H](C(=O)Nc2ccc(Cl)cc2)[C@@H](c2ccc(/C=C/C(=O)Nc3ccccc3N)cc2)C1 (racemic),170,35,12
CN1C[C@H](C(=O)Nc2ccccn2)[C@@H](c2ccc(/C=C/C(=O)Nc3ccccc3N)cc2)C1 (racemic),140,40,8
Nc1ccccc1NC(=O)/C=C/c1ccc([C@H]2CN(c3ncccn3)C[C@@H]2C(=O)Nc2ccc(Cl)cc2)cc1 (racemic),120,44,11
CN1C[C@H](C(=O)Nc2ccccc2F)[C@@H](c2ccc(/C=C/C(=O)Nc3ccccc3N)cc2)C1 (racemic),170,67,10
CC(C)c1ccc(NC(=O)[C@H]2CN(C)C[C@@H]2c2ccc(/C=C/C(=O)Nc3ccccc3N)cc2)cc1 (racemic),70,54,10
CN1C[C@H](C(=O)Nc2ccncc2)[C@@H](c2ccc(/C=C/C(=O)Nc3ccccc3N)cc2)C1 (racemic),50,,

# Source: ChEMBL document CHEMBL2177000, “Pharmacokinetic optimization of class-selective histone deacetylase inhibitors and identification of associated candidate predictive biomarkers of hepatocellular carcinoma tumor response” (J Med Chem, 2012)
